Data: ChEMBL document CHEMBL3526002, “Tissue distribution and identification of radioactivity components at elimination phase after oral administration of [¹⁴C]CS-1036, an α-amylase inhibitor, to rats” (Drug Metab Dispos, 2013)

What was measured:
Parameters in all cases: dose 5 mg/kg, dosed compound name [14C]CS-1036, route oral
Settings in all cases: in vivo
Cerebrum = assay: Drug uptake in albino F344/DuCrlCrlj rat cerebrum assessed as ng equivalent of CS-1036 at 5 mg/kg, po after 336 hrs by liquid scintillation counting; assay type: ADME, organism-based
Method in brief: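 Single oral [14C]CS-1036 at 5 mg/kg was given to male rats (159–167 g; n = 3). Cerebrum was collected after aortic bleeding at 1, 4, 8, 24, 72, 168 or 336 h, weighed, and homogenized in 2 volumes of saline. A 0.5 ml aliquot was solubilized in Soluene-350 and counted by LSC with external-standard correction. Results are in ng equivalent/g tissue from specific activity and sample weight.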

Spleen [1] = assay: Drug uptake in albino F344/DuCrlCrlj rat spleen at 5 mg/kg, po after 72 hrs by liquid scintillation counting; assay type: ADME, organism-based
Thymus [2] = assay: Drug uptake in albino F344/DuCrlCrlj rat thymus assessed as ng equivalent of CS-1036 at 5 mg/kg, po after 1 hr by liquid scintillation counting; assay type: ADME, organism-based
[3] = Drug uptake in albino F344/DuCrlCrlj rat brown fat at 5 mg/kg, po after 8 hrs by liquid scintillation counting; assay type: ADME, organism-based, Brown adipose tissue
Blood [4] = assay: Drug uptake in albino F344/DuCrlCrlj rat blood at 5 mg/kg, po after 8 hrs by liquid scintillation counting; assay type: ADME, organism-based
Method in brief: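 Male rats (159–167 g; n = 3) received a single oral dose of [14C]CS-1036 at 5 mg/kg. Blood was drawn from the abdominal aorta at 1, 4, 8, 24, 72, 168 and 336 h. Radioactivity was counted by LSC with external-standard efficiency correction. Results are expressed as ng equivalent/ml from the specific activity and sample volume; mean + S.D.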

[5] = Drug uptake in albino F344/DuCrlCrlj rat brown fat assessed as ng equivalent of CS-1036 at 5 mg/kg, po after 1 hr by liquid scintillation counting; assay type: ADME, organism-based, Brown adipose tissue
Pancreas [6] = assay: Drug uptake in albino F344/DuCrlCrlj rat pancreas assessed as ng equivalent of CS-1036 at 5 mg/kg, po after 24 hrs by liquid scintillation counting; assay type: ADME, organism-based
[7] = Drug uptake in albino F344/DuCrlCrlj rat eyeball assessed as ng equivalent of CS-1036 at 5 mg/kg, po after 168 hrs by liquid scintillation counting; assay type: ADME, organism-based
Spleen [8] = assay: Drug uptake in albino F344/DuCrlCrlj rat spleen assessed as ng equivalent of CS-1036 at 5 mg/kg, po after 8 hrs by liquid scintillation counting; assay type: ADME, organism-based
Zone of skin [9] = assay: Drug uptake in albino F344/DuCrlCrlj rat skin at 5 mg/kg, po after 4 hrs by liquid scintillation counting; assay type: ADME, organism-based
Cerebellum = assay: Drug uptake in albino F344/DuCrlCrlj rat cerebellum assessed as ng equivalent of CS-1036 at 5 mg/kg, po after 4 hrs by liquid scintillation counting; assay type: ADME, organism-based
Thymus [10] = assay: Drug uptake in albino F344/DuCrlCrlj rat thymus at 5 mg/kg, po after 168 hrs by liquid scintillation counting; assay type: ADME, organism-based
Kidney = assay: Drug uptake in albino F344/DuCrlCrlj rat kidney at 5 mg/kg, po after 24 hrs by liquid scintillation counting; assay type: ADME, organism-based
Pancreas [11] = assay: Drug uptake in albino F344/DuCrlCrlj rat pancreas at 5 mg/kg, po after 1 hr by liquid scintillation counting; assay type: ADME, organism-based
Adrenal gland = assay: Drug uptake in albino F344/DuCrlCrlj rat adrenal gland at 5 mg/kg, po after 4 hrs by liquid scintillation counting; assay type: ADME, organism-based
Heart [12] = assay: Drug uptake in albino F344/DuCrlCrlj rat heart assessed as ng equivalent of CS-1036 at 5 mg/kg, po after 8 hrs by liquid scintillation counting; assay type: ADME, organism-based
Stomach [13] = assay: Drug uptake in albino F344/DuCrlCrlj rat stomach assessed as ng equivalent of CS-1036 at 5 mg/kg, po after 1 hr by liquid scintillation counting; assay type: ADME, organism-based
Blood [14] = assay: Drug uptake in albino F344/DuCrlCrlj rat blood assessed as ng equivalent of CS-1036 at 5 mg/kg, po after 168 hrs by liquid scintillation counting; assay type: ADME, organism-based
Method in brief: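 Male F344/DuCrlCrlj rats (159–167 g; n = 3 per time point) received a single oral dose of [14C]CS-1036 at 5 mg/kg. Blood was taken from the abdominal aorta at 1, 4, 8, 24, 72, 168 and 336 h. Radioactivity was counted by LSC with external-standard efficiency correction. Results were converted to ng equivalent of CS-1036/ml using specific activity and sample volume, and reported as mean + S.D.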

Aorta [15] = assay: Drug uptake in albino F344/DuCrlCrlj rat aorta at 5 mg/kg, po after 168 hrs by liquid scintillation counting; assay type: ADME, organism-based
Lung = assay: Drug uptake in albino F344/DuCrlCrlj rat lung at 5 mg/kg, po after 168 hrs by liquid scintillation counting; assay type: ADME, organism-based
Heart [16] = assay: Drug uptake in albino F344/DuCrlCrlj rat heart at 5 mg/kg, po after 168 hrs by liquid scintillation counting; assay type: ADME, organism-based
Zone of skin [17] = assay: Drug uptake in albino F344/DuCrlCrlj rat skin assessed as ng equivalent of CS-1036 at 5 mg/kg, po after 4 hrs by liquid scintillation counting; assay type: ADME, organism-based
[18] = Drug uptake in albino F344/DuCrlCrlj rat thyroid gland at 5 mg/kg, po after 72 hrs by liquid scintillation counting; assay type: ADME, organism-based
Spleen [19] = assay: Drug uptake in albino F344/DuCrlCrlj rat spleen assessed as ng equivalent of CS-1036 at 5 mg/kg, po after 4 hrs by liquid scintillation counting; assay type: ADME, organism-based
[20] = Drug uptake in albino F344/DuCrlCrlj rat eyeball at 5 mg/kg, po after 72 hrs by liquid scintillation counting; assay type: ADME, organism-based
Plasma = assay: Drug uptake in albino F344/DuCrlCrlj rat plasma assessed as ng equivalent of CS-1036 at 5 mg/kg, po after 24 hrs by liquid scintillation counting; assay type: ADME, organism-based
Aorta [21] = assay: Drug uptake in albino F344/DuCrlCrlj rat aorta assessed as ng equivalent of CS-1036 at 5 mg/kg, po after 8 hrs by liquid scintillation counting; assay type: ADME, organism-based
Thymus [22] = assay: Drug uptake in albino F344/DuCrlCrlj rat thymus assessed as ng equivalent of CS-1036 at 5 mg/kg, po after 336 hrs by liquid scintillation counting; assay type: ADME, organism-based
[23] = Drug uptake in albino F344/DuCrlCrlj rat skeletal muscle at 5 mg/kg, po after 24 hrs by liquid scintillation counting; assay type: ADME, organism-based, Muscle tissue
Stomach [24] = assay: Drug uptake in albino F344/DuCrlCrlj rat stomach at 5 mg/kg, po after 1 hr by liquid scintillation counting; assay type: ADME, organism-based
[25] = Drug uptake in albino F344/DuCrlCrlj rat bone marrow assessed as ng equivalent of CS-1036 at 5 mg/kg, po after 336 hrs by liquid scintillation counting; assay type: ADME, organism-based
[26] = Drug uptake in albino F344/DuCrlCrlj rat thyroid gland assessed as ng equivalent of CS-1036 at 5 mg/kg, po after 72 hrs by liquid scintillation counting; assay type: ADME, organism-based
Stomach [27] = assay: Drug uptake in albino F344/DuCrlCrlj rat stomach at 5 mg/kg, po after 72 hrs by liquid scintillation counting; assay type: ADME, organism-based

## C[C@H]1O[C@@H](O[C@H]2[C@H](O)[C@@H](O)[C@@H](O[14C@H]3[14C@H](O)[14CH2]N[14C@@H]3[14CH2]O)O[C@@H]2CO)[C@H](O)[C@@H](O)[C@@H]1O
Cerebrum
  Radiolabel recovery: 2.36 ngequiv/g
Spleen [1]
  Radiolabel recovery: 70.6 ngequiv/g
Thymus [2]
  Radiolabel recovery: 2.1 ngequiv/g
[3]
  Radiolabel recovery: 28.9 ngequiv/g
Blood [4]
  Radiolabel recovery: 22.1 ngequiv/ml
[5]
  Radiolabel recovery: 4.1 ngequiv/g
Pancreas [6]
  Radiolabel recovery: 25 ngequiv/g
[7]
  Radiolabel recovery: 2.3 ngequiv/g
Spleen [8]
  Radiolabel recovery: 84.1 ngequiv/g
Zone of skin [9]
  Radiolabel recovery: 33 ngequiv/g
Cerebellum
  Radiolabel recovery: 0.6 ngequiv/g
Thymus [10]
  Radiolabel recovery: 12 ngequiv/g
Kidney
  Radiolabel recovery: 137 ngequiv/g
Pancreas [11]
  Radiolabel recovery: 102 ngequiv/g
Adrenal gland
  Radiolabel recovery: 33.3 ngequiv/g
Heart [12]
  Radiolabel recovery: 8.3 ngequiv/g
Stomach [13]
  Radiolabel recovery: 640 ngequiv/g
Blood [14]
  Radiolabel recovery: 3.52 ngequiv/ml
Aorta [15]
  Radiolabel recovery: 18.1 ngequiv/g
Lung
  Radiolabel recovery: 17.2 ngequiv/g
Heart [16]
  Radiolabel recovery: 13.8 ngequiv/g
Zone of skin [17]
  Radiolabel recovery: 9.6 ngequiv/g
[18]
  Radiolabel recovery: 99.1 ngequiv/g
Spleen [19]
  Radiolabel recovery: 6.3 ngequiv/g
[20]
  Radiolabel recovery: 7.83 ngequiv/g
Plasma
  Radiolabel recovery: 6.1 ngequiv/ml
Aorta [21]
  Radiolabel recovery: 42.1 ngequiv/g
Thymus [22]
  Radiolabel recovery: 1.96 ngequiv/g
[23]
  Radiolabel recovery: 34.4 ngequiv/g
Stomach [24]
  Radiolabel recovery: 1670 ngequiv/g
[25]
  Radiolabel recovery: 11.4 ngequiv/g
[26]
  Radiolabel recovery: 42.7 ngequiv/g
Stomach [27]
  Radiolabel recovery: 49 ngequiv/g
